Converted amounts (≈) assume the structure as drawn.
Assays:
[1] = Cytotoxicity against mouse Hepa-1c1c7 cells; assay type: cell-based
How it was run: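 Mouse Hepa 1c1c7 hepatoma cells were cultured and assessed in the same system as the QR induction assay. IC50 was taken as the concentration causing half-maximal inhibition of cell viability.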

[2] = test system: Plasmodium falciparum; assay: Antiplasmodial activity against Plasmodium falciparum D6; assay type: functional, organism-based
[3] = Chemopreventive index, ratio of IC50 for mouse Hepa-1c1c7 cells to drug level required to double specific NADPH:quinone reductase activity in mouse Hepa-1c1c7 cells; assay type: functional
How it was run: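 Cultured mouse hepatoma Hepa 1c1c7 cells treated with extracts, fractions or pure isolates. QR induction was expressed as CD, the concentration that doubles QR specific activity. IC50 was the concentration giving half-maximal inhibition of cell viability in the same cells. Index computed as IC50/CD. Sulforaphane served as positive control.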

Structure (SMILES)	IC50 [2] [µg/mL]	IC50 [1] [µg/mL]	Ratio [3]
COc1cc(O)c(C(=O)/C=C/c2ccccc2)c(OC)c1 [FLAVOKAWAIN B]	–	7.2 (≈ 25.3 µM)	–
CC(C)C1=CC[C@@]2(C)[C@H](O)CC[C@](C)(O)[C@@H]2C1 [OPLODIOL]	< 5	–	–
C[S+]([O-])CCCCN=C=S (stereo not drawn) [SULFORAPHANE]	–	2.07 (≈ 11.7 µM)	23.8
COc1cc(O)c2c(c1)O[C@H](c1ccccc1)CC2=O (racemic) [PINOSTROBIN]	–	> 100	>111

Continued, in another order:

IC50 [2] [µg/mL]	Structure (SMILES)	IC50 [1] [µg/mL]	Ratio [3]
< 5	C=C1CC[C@@H](C(C)C)/C=C/[C@@](C)(O)CC[C@@H]1O	–	–
< 5	C/C1=C\CC[C@](C)(O)/C=C/[C@H](C(C)C)CC1	–	–
